High-throughput results from PubChem.
ABCG2 inh – ABCG2 efflux pump inhibitors, primary screen, multiplex with ABCB1, IgMXP3 cells, flow cytometry. 0.1% of 190,000 active. inhibition, % at 6.6 µM. JC-1 efflux;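 active = inhibition above 80%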;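 note: 0% = DMSO and 100% = nicardipine control wells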
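Test system: ABCG2 IgMXP3 and barcoded ABCB1 CCRF-Adr cell mix; Schedule: cells with compound and JC-1, 10 min at 25 °C, rotating, no wash; Technique: flow cytometry of retained JC-1 fluorescence; Measure: % inhibition of efflux relative to nicardipine and DMSO; Controls: nicardipine high and DMSO low controls.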
GSH bead fluor – compound fluorescence on glutathione beads, profiling panel, artefact control, biophysical, 488/530 nm, flow cytometry | 0.25% of 190,000 active | GSH beads flow cytometry, compound fluorescence 488/530 nm; stronger effect = higher value | fluorescence (KMESF) at 10 µM; in the data active = fluorescence above about 89;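 note: glutathione beads carrying GST-tagged Bcl family fusion proteins plus one bare bead set; values are compound well signal with DMSO vehicle wells as background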
PKD1 inh – inhibitors of human PKD1 kinase, biochemical, fluorescence polarization | Serine/threonine-protein kinase D1 (Homo sapiens), Q15139 | inhibition, % (no concentration beside the values) | 0.056% of 200,000 active | AID 797, 2007 | PKD1 kinase fluorescence polarization assay
Avidin fluor – green autofluorescence of compounds with avidin beads – biophysical, 488/530 nm, flow cytometry, artefact control, profiling panel; 0.38% of 220,000 active; compound fluorescence 488/530 nm; stronger effect = higher value; fluorescence (KMESF) at 10 µM; in the data active = fluorescence above about 47
ABCB1 block – ABCB1 efflux pump inhibitors, primary screen, cell-based, multiplex, flow cytometry, ABCG2 counter-screen | CCRF-Adr cells, JC-1 efflux | inhibition, % at 6.6 µM | 0.067% of 190,000 active; in the data active = inhibition above about 40%;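 note: 0% = vehicle and 100% = reference inhibitor; higher value means more JC-1 retained so stronger ABCB1 efflux block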
Lmaj promast – Leishmania major promastigote growth inhibition, primary screen | AID 1063, 2008 | 9% of 200,000 active | Leishmania major promastigotes, resazurin fluorescence viability | inhibition, % at 10 µM;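 note: promastigotes grown with compound for 44 hours at 28 °C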
* hit, by the source's call; · = no result shown. This is one part of a sample in which hits are shown more often than they occur. Cut-off read from the data, not from the text of the source, unless noted: active = inhibition above about 50%; inactive = the rest.

SMILES	ABCG2 inh	GSH bead fluor	PKD1 inh	Avidin fluor	ABCB1 block	Lmaj promast
Cc1nn(-c2ccccc2)c(C)c1/C=N/NC(=O)CSc1nnc(SCc2cccc3ccccc23)s1	4	9	-6	4	6	97*
O=C(Cn1c(C(=O)N2CCc3ccccc3C2)cc2sccc21)c1ccccc1	3	19	-15	6	1	61*
Cn1c(N)c(C(=O)COC(=O)c2ccc3c(c2)C(=O)N(c2ccc(Cl)cc2)C3=O)c(=O)n(C)c1=O	14	8	1	10	1	-5
Cc1nn(Cc2c(Cl)cccc2Cl)c(Cl)c1/C=N/NC(=O)c1cccnc1	5	4	4	2	1	-8
Cc1c(N(C)C)nc2ccccc2c1N	1	55	-1	7	0	16
Cc1cc(OCC(O)CN)ccc1Cl (configuration not stated)	-1	10	3	9	0	92*
Cc1ccc(C(=O)NCC(=O)Nc2cccc(C(F)(F)F)c2)cc1	18	14	19	21	0	-6
O=C(Nc1nc2ccccc2n1CCOc1ccccc1)c1ccco1	9	31	-2	11	2	62*
O=C(NCCCN1CCOCC1)c1sc2cc([N+](=O)[O-])ccc2c1Cl	4	17	3	6	0	86*
COc1ccc(CNC(=S)Nc2ccc(OC)cc2)cc1	2	13	-11	17	0	52*
Cc1ccc(CNC(=O)c2ccc(OCC3CCCO3)cc2)cc1 (configuration not stated)	36	4	-13	15	2	68*
COc1cc2[nH]c(Cl)c([N+](=O)[O-])c2cc1OC	·	·	·	10	·	·
O=[N+]([O-])c1ccc(/C=N/NC(=S)Nc2ccc(Cl)cc2Cl)s1	·	·	·	6	·	·
COc1ccc(Nc2nc(N)nc(C(F)(F)F)n2)c(OC)c1	12	12	-19	24	1	5
Nc1[nH]n2c(=O)cc(-c3ccccc3)nc2c1N=Nc1ccccc1	-2	15	-8	13	-1	98*
Cc1cccc(C(=O)Nc2nnc(-c3cccnc3)o2)c1	14	12	-9	9	0	65*
CCN(CC)C(=O)c1sc(NC(=O)Cc2ccccc2)c(C#N)c1C	1	14	1	20	0	-4
COc1ccc(CC(=O)Nc2cccc(S(=O)(=O)N3CCCCCC3)c2)cc1OC	0	9	-11	14	3	84*
CCn1c(O)c(C2=c3ccccc3=NC2=O)c2cc(Br)ccc21	36	16	0	10	2	100*
Cc1cc(C)c2c(N)c(C(=O)N3CCc4ccccc4C3)sc2n1	3	14	3	10	1	49
CCOC(=O)c1nn(-c2ccc(OCC)cc2)c2nc(-c3cccc(OC)c3)c(C#N)c(=O)n12	1	22	-6	12	-1	-2
COc1ccccc1-c1c(-c2ccc(OCC(=O)NN)cc2O)n[nH]c1C(F)(F)F	-10	2	-10	11	-1	87*
CN(C)CCCN(C(=O)CCc1ccccc1)c1nc2ccc(F)cc2s1	1	19	-5	17	0	48
CCCOC(=O)c1cc(-c2ccc(C=O)o2)ccc1Cl	10	20	-7	11	0	64*
O=C(CCSc1ccccn1)Nc1ccc(Br)cc1	13	12	1	17	1	47
SMILES	ABCG2 inh	GSH bead fluor	PKD1 inh	Avidin fluor	ABCB1 block	Lmaj promast
Cc1[nH]n(C2=NCCS2)c(=O)c1N=Nc1cccc(C(F)(F)F)c1	14	15	8	9	0	99*
Cc1cccc2cc(CN(CCCN(C)C)C(=S)NCCc3ccccc3)c(=O)[nH]c12	-1	11	-6	10	0	65*
CC1(C)CN=C(N(Cc2ccccc2)C(=O)Nc2ccccc2)S1	1	26	-16	5	0	-1
Cc1nc(CN2CCCCC2)cc(=O)[nH]1	0	17	-3	10	1	-9
CSCCC(NC(=O)c1ccccc1)C(=O)Nc1ccc(NC(C)=O)cc1 (configuration not stated)	23	11	-3	15	9	55*
O=C(CNC(=O)COc1ccccc1)NCc1ccccc1F	2	11	1	11	1	-7
O=C(N/N=C/c1ccc(O)cc1)c1cccc(C(F)(F)F)c1	1	6	3	12	0	11
Cc1ccc(S(=O)(=O)NCc2ccc(C(=O)NC3CC3)cc2)cc1	-3	23	-9	11	-2	-1
CNC(=S)N1N=C(c2ccc(C)cc2)CC1c1ccc(Cl)cc1 (configuration not stated)	1	15	-1	34	0	100*
C/C(=N\Nc1nc(N2CCCCC2)nc(N2CCOCC2)n1)c1cccs1	0	21	2	26	0	10
CC(C)(C)OC(=O)N1CCCC1C(=O)NC(Cc1ccccc1)C(=O)O (configuration not stated)	1	16	-5	9	0	5
CCn1c(Cc2ccc(OC)cc2)nnc1SCc1nc2ccccc2c(=O)[nH]1	3	9	-6	26	0	-7
O=C1C2C(C(=O)N1/N=C/c1ccc([N+](=O)[O-])o1)C1C=CC2C12CC2 (configuration not stated)	2	8	6	6	0	90*
N=c1c2c(n(Cc3ccc([N+](=O)[O-])cc3)c3c1CCC3)CCCC2	5	13	6	10	1	64*
CCCCN1C(=O)C(=O)N(CC(=O)NC2CCCc3ccccc32)C1=O (configuration not stated)	14	13	5	10	3	-3
O=C(N/N=C/c1ccccc1Cl)c1n[nH]c2c1CCCC2	2	9	-3	10	0	89*
COc1ccc(N(CC(=O)Nc2ccc(S(=O)(=O)N3CCOCC3)cc2)S(=O)(=O)c2ccccc2)cc1	0	13	-6	38	0	58*
COC(=O)C1=C(C)N(CCc2c[nH]c3ccc(OC)cc23)C(=O)C1	4	13	3	9	0	18
COc1ccc(/C=N/NC(=O)c2sc3nc(C)cc(C)c3c2N)cc1	·	·	·	6	·	·
COc1ccc(C(=O)N2CCC(N3CCN(c4ccccc4)CC3)CC2)cc1	-1	8	1	8	0	91*
Cc1onc(-c2ccccc2Cl)c1C(=O)N/N=C(\N)COc1ccc(Cl)cc1	7	36	-1	13	1	84*
CN(C)c1ccc(/C=N/NC(=O)CCc2nc3ccccc3[nH]2)cc1	·	·	·	6	·	·
OC(COCc1ccccc1)CN1CCCC1 (configuration not stated)	0	22	-1	5	0	2
